What is called Kd is the equilibrium constant for the complex coming apart. A high value points to weaker binding.

Read-outs that look alike come from different tables or passages of the source. Peptide text beside a SMILES is read from it. * marks the point of attachment. Dansyl = CN(C)c1cccc2c(S(=O)(=O)*)cccc12 Where only a bound is given, the exact number is not on record here.

Consider nine compounds from article PMC3059893 (Biochemistry, 2011).

Assay [1] has as its target T1, Tiam2 PDZ domain (Mus musculus, UniProt Q6ZPF3).
T1 sequence (Q6ZPF3 908-997 limits assumed): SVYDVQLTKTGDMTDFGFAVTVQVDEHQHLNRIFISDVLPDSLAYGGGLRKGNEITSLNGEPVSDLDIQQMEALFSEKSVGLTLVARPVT
In words: Equilibrium fluorescence anisotropy binding of dansylated peptides. In a few lines:
(§1)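 Purified PDZ domains were titrated from a 1.5 mM stock into 1 μM N-terminally dansylated peptide at 25 °C in a stirred cuvette. Proteins were expressed in E. coli BL21(DE3), purified by Ni-chelate and size-exclusion chromatography, and His6-tag cleaved by TEV; Tiam2 is mouse residues 809–994; mutants made by site-directed mutagenesis. Anisotropy ex 340/em 550 nm, buffer-blank corrected. Kd from hyperbolic fit, mean of ≥3 independent runs; ΔG = RT ln Kd (298.15 K).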
In general terms: In fluorescence polarisation assays a small probe gives low polarisation when free and higher when bound to something large.

In assay [2] the target is Tiam1 PDZ L911M (Homo sapiens, UniProt Q13009, L911M). Description: Fluorescence anisotropy binding, Tiam1 PDZ mutant. In a few lines:
as §1

The target of assay [3] is Tiam1 PDZ K912E (Homo sapiens, UniProt Q13009, K912E). Description: Fluorescence anisotropy binding, Tiam1 PDZ mutant. In a few lines: as §1
Chain of Tiam1 PDZ K912E (Q13009 841-930 K912E limits assumed): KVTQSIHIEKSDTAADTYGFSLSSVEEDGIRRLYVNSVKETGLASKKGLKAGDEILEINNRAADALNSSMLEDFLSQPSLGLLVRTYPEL
The target of assay [4] is Tiam1 PDZ L911M/K912E (Mus musculus, UniProt Q60610, L911M/K912E, species not given). Description: Fluorescence anisotropy binding and double-mutant cycle, Tiam1 PDZ mutant. Particulars: Tiam1 PDZ L911M/K912E; for Kd: fluorescence anisotropy, 25 °C. In a few lines: (§2)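 Wild-type, single- and double-mutant Tiam1 PDZ (E. coli-expressed, tag-cleaved) were each titrated into 1 μM dansylated peptide at 25 °C. Anisotropy read at ex 340/em 550 nm; Kd from hyperbolic fit, ≥3 independent runs. ΔG = RT ln Kd at 298.15 K. Coupling energy ΔΔΔGint = (ΔGWT − ΔGM1) − (ΔGM2 − ΔGDM), with errors propagated by standard methods.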
Chain of Tiam1 PDZ L911M/K912E (Mus musculus, UniProt Q60610, L911M/K912E, species not given) (Q60610 2-1591 L911M/K912E): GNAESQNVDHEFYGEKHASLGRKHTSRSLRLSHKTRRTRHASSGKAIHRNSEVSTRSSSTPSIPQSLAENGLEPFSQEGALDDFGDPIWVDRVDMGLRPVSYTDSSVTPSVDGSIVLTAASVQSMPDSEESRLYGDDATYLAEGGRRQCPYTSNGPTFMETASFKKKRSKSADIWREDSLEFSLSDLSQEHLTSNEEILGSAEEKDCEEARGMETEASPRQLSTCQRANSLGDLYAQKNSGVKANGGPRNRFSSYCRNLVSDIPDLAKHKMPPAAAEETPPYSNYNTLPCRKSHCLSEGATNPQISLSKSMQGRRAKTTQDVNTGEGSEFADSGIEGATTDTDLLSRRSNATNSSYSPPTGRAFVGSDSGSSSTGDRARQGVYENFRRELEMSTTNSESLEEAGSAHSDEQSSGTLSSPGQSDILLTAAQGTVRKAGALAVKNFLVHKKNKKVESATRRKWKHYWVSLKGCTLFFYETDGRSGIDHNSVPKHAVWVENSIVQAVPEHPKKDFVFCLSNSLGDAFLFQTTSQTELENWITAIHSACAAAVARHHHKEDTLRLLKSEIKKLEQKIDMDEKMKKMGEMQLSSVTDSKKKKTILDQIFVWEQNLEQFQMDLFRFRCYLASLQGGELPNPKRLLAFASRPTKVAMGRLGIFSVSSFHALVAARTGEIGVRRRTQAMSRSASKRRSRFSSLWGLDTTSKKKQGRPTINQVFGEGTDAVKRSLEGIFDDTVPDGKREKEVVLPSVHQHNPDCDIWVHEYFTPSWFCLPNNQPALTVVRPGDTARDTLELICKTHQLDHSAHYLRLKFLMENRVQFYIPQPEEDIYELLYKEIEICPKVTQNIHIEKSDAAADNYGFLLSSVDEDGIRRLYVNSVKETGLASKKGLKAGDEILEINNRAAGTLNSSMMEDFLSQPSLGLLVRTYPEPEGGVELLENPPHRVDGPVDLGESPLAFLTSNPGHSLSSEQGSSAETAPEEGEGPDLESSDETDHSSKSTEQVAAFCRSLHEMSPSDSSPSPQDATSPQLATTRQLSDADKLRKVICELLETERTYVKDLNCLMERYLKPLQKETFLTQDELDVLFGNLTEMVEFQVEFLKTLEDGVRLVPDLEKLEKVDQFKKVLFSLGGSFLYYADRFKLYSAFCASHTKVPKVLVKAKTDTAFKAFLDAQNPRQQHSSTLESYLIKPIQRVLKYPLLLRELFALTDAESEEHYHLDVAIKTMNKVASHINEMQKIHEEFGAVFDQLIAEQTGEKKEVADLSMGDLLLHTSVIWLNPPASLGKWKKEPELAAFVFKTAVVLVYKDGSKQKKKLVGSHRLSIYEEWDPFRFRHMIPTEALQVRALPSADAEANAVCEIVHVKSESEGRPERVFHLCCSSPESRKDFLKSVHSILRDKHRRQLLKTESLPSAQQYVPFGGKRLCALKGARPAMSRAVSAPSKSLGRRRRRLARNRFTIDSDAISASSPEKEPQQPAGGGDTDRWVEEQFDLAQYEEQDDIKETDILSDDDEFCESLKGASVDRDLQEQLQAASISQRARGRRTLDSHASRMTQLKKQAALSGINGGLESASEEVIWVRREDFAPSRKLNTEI

The test system of assay [5] is Tiam1 PDZ L911M/K912E. Described as above. The note with it: for ΔΔGb: ΔGb(mutant) − ΔGb(wild-type), L911M/K912E. In a few lines:
as §2

The target in assay [6] is Tiam1 PDZ L915F (Homo sapiens, UniProt Q13009, L915F). In words: Fluorescence anisotropy binding, Tiam1 PDZ mutant. In a few lines:
as §1

Assay [7] addresses Tiam1 PDZ L920V (Homo sapiens, UniProt Q13009, L920V). In words: Fluorescence anisotropy binding, Tiam1 PDZ mutant. In a few lines: as §1
Assay [8] deals with Tiam1 PDZ L915F/L920V (Mus musculus, UniProt Q60610, L915F/L920V, species not given). In words: Fluorescence anisotropy binding and double-mutant cycle, Tiam1 PDZ mutant. Particulars: Tiam1 PDZ L915F/L920V; for Kd: fluorescence anisotropy, 25 °C. In a few lines: as §2
Chain of Tiam1 PDZ L915F/L920V (Mus musculus, UniProt Q60610, L915F/L920V, species not given) (Q60610 2-1591 L915F/L920V): as the sequence (Q60610 2-1591 L911M/K912E) above, with M910L, E911K, L914F, L919V counted along it
For assay [9], the system named is Tiam1 PDZ L915F/L920V. The description is as above. Particulars: for ΔΔGb: ΔGb(mutant) − ΔGb(wild-type), L915F/L920V. In a few lines:
as §2

The target of assay [10] is Tiam1 PDZ QM (L911M/K912E/L915F/L920V) (Homo sapiens, UniProt Q13009, K912E/L911M/L915F/L920V). In words: Fluorescence anisotropy binding, Tiam1 PDZ quadruple mutant. Particulars: for ΔGb: Tiam1 PDZ QM. In a few lines:
as §1

In assay [11] the test system is Tiam1 PDZ QM (L911M/K912E/L915F/L920V). Described as above. Particulars: for ΔΔGb: ΔGb(mutant) − ΔGb(wild-type), QM. In a few lines:
as §1

In assay [12] the target is Tiam1 PDZ domain (wild-type) (Homo sapiens, UniProt Q13009). In words: Equilibrium fluorescence anisotropy binding of dansylated peptides. In a few lines: as §1
Chain of Tiam1 PDZ domain (wild-type) (Q13009 841-930 limits assumed): as the sequence (Q13009 841-930 K912E limits assumed) above, with E72K counted along it

Chain of Tiam1 PDZ QM (L911M/K912E/L915F/L920V) (Homo sapiens, UniProt Q13009, K912E/L911M/L915F/L920V) (Q13009 841-930 L911M/K912E/L915F/L920V limits assumed): as the sequence (Q13009 841-930 K912E limits assumed) above, with L71M, L75F, L80V counted along it
Chain of Tiam1 PDZ L911M (Q13009 841-930 L911M limits assumed): as the sequence (Q13009 841-930 K912E limits assumed) above, with L71M, E72K counted along it
Chain of Tiam1 PDZ L915F (Q13009 841-930 L915F limits assumed): as the sequence (Q13009 841-930 K912E limits assumed) above, with E72K, L75F counted along it
Chain of Tiam1 PDZ L920V (Q13009 841-930 L920V limits assumed): as the sequence (Q13009 841-930 K912E limits assumed) above, with E72K, L80V counted along it

Consider `CC(C)[C@H](NC(=O)[C@H](Cc1ccc(O)cc1)NC(=O)[C@H](Cc1ccc(O)cc1)NC(=O)[C@H](CCC(=O)O)NC(=O)[C@H](CCCCN)NC(=O)[C@H](CC(=O)O)NC(=O)[C@H](CCCCN)NC(=O)[C@H](CC(N)=O)NS(=O)(=O)c1cccc2c(N(C)C)cccc12)C(=O)O` [Neurexin1] (Dansyl-NKDKEYYV-OH), for which the Kd in [1] was 5 ± 0.2 µM; in [2] (Tiam1 PDZ L911M, fluorescence anisotropy, 25 °C), “bound very weakly”; in assay [3] (Tiam1 PDZ K912E, fluorescence anisotropy, 25 °C) it was “bound very weakly”; in [4], 270 ± 150 µM; in assay [6] (Tiam1 PDZ L915F, fluorescence anisotropy, 25 °C) it was “too weak to allow for reliable measurement”; in assay [7] (Tiam1 PDZ L920V, fluorescence anisotropy, 25 °C) it was “too weak to allow for reliable measurement”. For the same compound, the Kd in assay [8] worked out at 166 ± 12 µM; in assay [10] it was 46 ± 2 µM. In addition, the ΔGb is -4.90 ± 0.30 kcal/mol in [4], -5.15 ± 0.07 kcal/mol in assay [8] and -5.91 ± 0.04 kcal/mol in assay [10]. For the same compound, the values for the ΔΔGb in assay [5], in assay [9] and in [11] were -1.30 ± 0.30 kcal/mol, -1.58 ± 0.10 kcal/mol and -2.30 ± 0.10 kcal/mol, respectively. In addition, the “fold higher Kd than Tiam2 PDZ domain” value in [11] (QM vs Tiam2 PDZ) is listed as 9 fold.
As to `CC[C@H](C)[C@H](NC(=O)[C@H](CC(C)C)NC(=O)[C@H](C)NC(=O)[C@H](C)NC(=O)[C@H](Cc1ccc(O)cc1)NS(=O)(=O)c1cccc2c(N(C)C)cccc12)C(=O)N[C@@H](Cc1c[nH]cn1)C(=O)N[C@@H](CCCCN)C(=O)N[C@@H](Cc1ccccc1)C(=O)O` [Tiam2 peptide 3 (Group II)] (Dansyl-YAALIHKF-OH), the Kd in assay [12] was greater than 250 µM; in [1], 28.7 ± 4.9 µM.
For `C[C@H](NC(=O)[C@H](Cc1ccc(O)cc1)NC(=O)[C@H](Cc1ccccc1)NC(=O)[C@H](CCC(=O)O)NC(=O)[C@H](CCC(=O)O)NC(=O)[C@H](CCC(N)=O)NC(=O)[C@H](CCCCN)NC(=O)[C@@H](NS(=O)(=O)c1cccc2c(N(C)C)cccc12)[C@@H](C)O)C(=O)O` [Syndecan1] (Dansyl-TKQEEFYA-OH), the Kd in [1] stood at 200 ± 20 µM; in assay [2], 34.7 ± 0.7 µM; in [3], 140 ± 20 µM; in assay [4], 211 ± 36 µM; in [6], 81 ± 7 µM; in assay [7] it was 46 ± 3 µM. In addition, the dissociation constant Kd came out at 250 ± 20 µM in [8] and 122 ± 8 µM in [10]. The ΔGb is -6.08 ± 0.01 kcal/mol in assay [2] (Tiam1 PDZ L911M); -5.25 ± 0.08 kcal/mol in [3] (Tiam1 PDZ K912E); -5.00 ± 0.10 kcal/mol in assay [4]; -5.58 ± 0.05 kcal/mol in [6] (Tiam1 PDZ L915F); -5.92 ± 0.03 kcal/mol in assay [7] (Tiam1 PDZ L920V); -4.91 ± 0.08 kcal/mol in assay [8]. In [10], this compound came in with a ΔGb of -5.33 ± 0.04 kcal/mol. Moreover, the ΔΔGb came to 0.15 ± 0.02 kcal/mol in assay [2] (ΔGb(mutant) − ΔGb(wild-type), L911M); 0.98 ± 0.09 kcal/mol in [3] (ΔGb(mutant) − ΔGb(wild-type), K912E); 1.20 ± 0.10 kcal/mol in [5]; 0.65 ± 0.06 kcal/mol in [6] (ΔGb(mutant) − ΔGb(wild-type), L915F); 0.31 ± 0.04 kcal/mol in assay [7] (ΔGb(mutant) − ΔGb(wild-type), L920V); 1.32 ± 0.09 kcal/mol in assay [9]. In addition, in assay [11], the ΔΔGb is recorded as 0.89 ± 0.04 kcal/mol. For the same compound, the “ΔΔΔGint (pair-wise coupling free energy)” value in assay [5] (double-mutant cycle L911/K912 (S-2 pocket)) amounted to 0.07 ± 0.13 kcal/mol; in [9] (double-mutant cycle L915/L920 (S0 pocket)), 0.36 ± 0.13 kcal/mol. The Σ singles was found to be 1.13 ± 0.09 kcal/mol in [5] (sum of ΔΔGb of single mutants L911M and K912E); 0.96 ± 0.07 kcal/mol in [9] (sum of ΔΔGb of single mutants L915F and L920V). The “fold lower Kd than Tiam2 PDZ domain” value in assay [11] (QM vs Tiam2 PDZ) is on record as 1.6 fold.
As to `C[C@H](NC(=O)[C@H](C)NC(=O)[C@H](Cc1ccc(O)cc1)NS(=O)(=O)c1cccc2c(N(C)C)cccc12)C(=O)N[C@@H](CCCCN)C(=O)N[C@@H](C)C(=O)N[C@@H](Cc1ccccc1)C(=O)N[C@@H](CCCNC(=N)N)C(=O)N[C@@H](Cc1ccccc1)C(=O)O` [Tiam1 peptide 3 (Group II)] (Dansyl-YAAKAFRF-OH), the Kd in assay [12] was found to be 200 ± 50 µM; in assay [1], 7.7 ± 1.3 µM.
Regarding `C[C@H](NC(=O)[C@H](CCCNC(=N)N)NC(=O)[C@H](Cc1ccc(O)cc1)NC(=O)[C@H](CCCNC(=N)N)NC(=O)[C@H](Cc1ccc(O)cc1)NC(=O)[C@H](C)NC(=O)[C@H](C)NC(=O)[C@H](Cc1ccc(O)cc1)NS(=O)(=O)c1cccc2c(N(C)C)cccc12)C(=O)O` [Tiam1 peptide 1 (Group I)] (Dansyl-YAAYRYRA-OH), the figures for the Kd in [12] and in assay [1] were greater than 250 µM and 22.5 ± 1.1 µM, respectively.
In the same order, the values of `CC(C)[C@H](NC(=O)[C@H](Cc1ccc(O)cc1)NC(=O)[C@@H](NC(=O)[C@H](CCCNC(=N)N)NC(=O)[C@H](CCCCN)NC(=O)[C@H](C)NC(=O)[C@H](C)NC(=O)[C@H](Cc1ccc(O)cc1)NS(=O)(=O)c1cccc2c(N(C)C)cccc12)[C@@H](C)O)C(=O)O` [Tiam2 peptide 1 (Group I)] (Dansyl-YAAKRTYV-OH) are greater than 250 µM and 77.6 ± 2.4 µM.
In the case of `C[C@H](NC(=O)[C@H](Cc1ccc(O)cc1)NC(=O)[C@H](Cc1ccc(O)cc1)NC(=O)[C@H](CCC(=O)O)NC(=O)[C@H](CCCCN)NC(=O)[C@H](CCCNC(=N)N)NC(=O)[C@H](CO)NC(=O)[C@H](CO)NS(=O)(=O)c1cccc2c(N(C)C)cccc12)C(=O)O` [Model, reference compound] (Dansyl-SSRKEYYA-OH), the Kd in [1] came to 24.1 ± 7.1 µM.
Turning to `C[C@H](NC(=O)[C@H](C)NC(=O)[C@H](Cc1ccc(O)cc1)NS(=O)(=O)c1cccc2c(N(C)C)cccc12)C(=O)NCC(=O)N[C@@H](CCCNC(=N)N)C(=O)N[C@@H](CCCCN)C(=O)N[C@@H](Cc1c[nH]cn1)C(=O)N[C@@H](Cc1ccccc1)C(=O)O` [Tiam2 peptide 2 (Group II)] (Dansyl-YAAGRKHF-OH), the values for the Kd in assay [12] and in assay [1] were greater than 250 µM and 9.9 ± 2.2 µM, respectively.
`C[C@H](NC(=O)[C@H](Cc1c[nH]c2ccccc12)NC(=O)[C@H](Cc1ccc(O)cc1)NC(=O)[C@H](CCCCN)NC(=O)[C@H](CCC(=O)O)NC(=O)[C@H](C)NC(=O)[C@H](C)NC(=O)[C@H](Cc1ccc(O)cc1)NS(=O)(=O)c1cccc2c(N(C)C)cccc12)C(=O)O` [Tiam1 peptide 2 (Group I)] (Dansyl-YAAEKYWA-OH): the Kd worked out at 90.3 ± 8.3 µM in assay [12] and 10.9 ± 0.4 µM in assay [1].
